This note sets out measurements from ChEMBL document CHEMBL1208693, “Synthesis and evaluation of novel antifungal agents-quinoline and pyridine amide derivatives” (2010).

Holding throughout (format): functional
The test system of test [1] is Candida albicans. Briefly: Antifungal activity against Candida albicans E81022 after 2 days by broth-microdilution method. Particulars: E81022, 48 h. A digest of the protocol:
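Yeast broth microdilution following CLSI M27-A3, slightly modified. Cells were subcultured in Sabouraud dextrose broth at 35 °C for 1–2 days, then inoculated at 2×10^3–2×10^4 cells/mL. Compounds in twofold DMSO dilutions gave final concentrations of 0.05–200 µg/mL; the control was 1% DMSO. Incubation was 35 °C for 2 days. MIC was the lowest concentration with a visually prominent turbidity drop relative to control.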
For orientation: Dilution methods test growth across graded concentrations, often in twofold steps.

Test [2] deals with Candida albicans. Briefly: Ratio of compound MIC to Amphotericin B MIC for Candida albicans E81022.
For test [3], the system named is Aspergillus fumigatus. Description: Antifungal activity against Aspergillus fumigatus Tsukuba after 2 days by broth-microdilution method. Particulars: 48 h. A digest of the protocol:
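CLSI M38-A2 broth microdilution, slightly modified. Conidia came from a one-week PDA culture at 35 °C and were stored at −80 °C. Inoculum was 2×10^3–2×10^4 conidia/mL. Compounds were serially twofold diluted from DMSO stock to final concentrations of 0.05–200 µg/mL; the control was 1% DMSO. Plates were incubated at 35 °C for 2 days. MIC was the lowest concentration giving a visually prominent turbidity decrease versus control.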

Test [4] has as its system Saccharomyces cerevisiae. Briefly: Antifungal activity against Saccharomyces cerevisiae KE744 after 2 days by broth-microdilution method. Conditions: KE744, 48 h. An outline of the steps:
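S. cerevisiae strain overexpressing GWT1 from the GAPDH promoter, grown in SD ura- medium at 30 °C for 1–2 days. Modified CLSI broth microdilution used 2×10^3–2×10^4 cells/mL. Final compound concentrations were 0.05–200 µg/mL from twofold DMSO dilutions, with 1% DMSO as control. Incubation was 30 °C for 2 days. MIC was the lowest concentration visibly and prominently reducing turbidity versus control.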

In test [5] the test system is Saccharomyces cerevisiae. Briefly: Ratio of MIC for Saccharomyces cerevisiae KE744 to Saccharomyces cerevisiae KE743 overexpressing GWT1. A digest of the protocol:
(§1)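 Broth microdilution (modified CLSI M27-A3) on S. cerevisiae KE743 (control) and KE744 (GWT1 overexpressed from GAPDH promoter), precultured in SD ura- at 30 °C for 1–2 days. Inoculum 2 × 10^3–2 × 10^4 cells/ml. Twofold dilutions at 0.05–200 µg/mL final, from DMSO; 1% DMSO control. Incubated 30 °C, 2 days. MIC is the lowest concentration with a prominent visual turbidity decrease; KE744/KE743 MICs compared.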

In test [6] the test system is Saccharomyces cerevisiae. Description: Antifungal activity against Saccharomyces cerevisiae KE743 […] after 2 days by broth-microdilution method. Conditions: KE743, 48 h. A digest of the protocol:
as §1

Each structure is given as a SMILES string. Values after ≈ are worked out from the molar mass of the structure shown.

Usually MIC stands for the smallest concentration in the dilution series that meets the test's criterion for growth inhibition. A higher MIC goes with a less susceptible organism.

For `Nc1ncccc1C(=O)NCc1ccc(Cc2ccccc2)s1`, the values for the MIC in test [1] and in test [3] were 0.05 µg/mL (≈ 0.155 µM) and 0.78 µg/mL (≈ 2.41 µM), respectively. In addition, the Ratio in test [2] came to 2.

As for `O=C(NCc1ccc(Oc2cccc(F)c2)s1)c1ccc2ncccc2c1`, the MIC in test [4] worked out at 3.13 µg/mL (≈ 8.27 µM); in test [6], 0.025 µg/mL (≈ 0.0661 µM); in test [1], 0.1 µg/mL (≈ 0.264 µM); in test [3], 1.56 µg/mL (≈ 4.12 µM). The Ratio in test [5] was found to be 128; in test [2], 2.

Turning to `O=C(NCc1ccc(Oc2ccccc2)s1)c1cnc2[nH]ccc2c1`, the MIC in test [4] was more than 12.5 µg/mL; in test [6] it was 0.2 µg/mL (≈ 0.572 µM); in test [1] it was 0.39 µg/mL (≈ 1.12 µM); in test [3], 3.13 µg/mL (≈ 8.96 µM). Besides, the Ratio in test [5] was more than 64; in test [2], 2.

With `Nc1ccc(C(=O)NCc2ccc(Oc3cccc(F)c3)s2)cn1`, the values for the MIC in test [4], in test [6] and in test [1] were more than 12.5 µg/mL, 1.56 µg/mL (≈ 4.54 µM) and 1.56 µg/mL (≈ 4.54 µM), respectively. For the same compound, in test [5], the Ratio is recorded as more than 8.

`Nc1ncccc1C(=O)NCc1ccc(Oc2cccc(F)c2)s1`: the MIC in test [4] was found to be 12.5 µg/mL (≈ 36.4 µM); in test [6] it was 0.1 µg/mL (≈ 0.291 µM); in test [1], 0.05 µg/mL (≈ 0.146 µM); in test [3], 0.78 µg/mL (≈ 2.27 µM). Further, the figures for the Ratio in test [5] and in test [2] were 128 and 2, respectively.

On to `Nc1ccc(C(=O)NCc2ccc(Oc3ccccc3)s2)c(N)n1`, for which the MIC was more than 12.5 µg/mL in test [4], 1.56 µg/mL (≈ 4.58 µM) in test [6], 0.78 µg/mL (≈ 2.29 µM) in test [1] and 1.56 µg/mL (≈ 4.58 µM) in test [3]. In addition, the Ratio in test [5] was more than 8; in test [2] it was 2.

Turning to `Nc1ccc(C(=O)NCc2ccc(Oc3ccc(F)cc3)s2)c(N)n1`, the MIC in test [4] was 12.5 µg/mL (≈ 34.9 µM); in test [6] it was 0.78 µg/mL (≈ 2.18 µM); in test [1], 0.39 µg/mL (≈ 1.09 µM); in test [3], 0.78 µg/mL (≈ 2.18 µM). The Ratio in test [5] is 16; in test [2], 2.

Compound `CCCCc1ccc(Cc2nccc3ccccc23)cc1` returned an MIC in test [1] of 1.56 µg/mL (≈ 5.66 µM).

Turning to `C[C@@H]1[C@H](O)[C@@H](C)/C=C/C=C/C=C/C=C/C=C/C=C/C=C/[C@H](O[C@@H]2O[C@H](C)[C@@H](O)[C@H](N)[C@@H]2O)C[C@@H]2O[C@](O)(C[C@@H](O)C[C@@H](O)[C@H](O)CC[C@@H](O)C[C@@H](O)CC(=O)O[C@H]1C)C[C@H](O)[C@H]2C(=O)O` [AMPHOTERICIN B], the MIC in test [4] is 0.78 µg/mL (≈ 0.844 µM); in test [6] it was 0.78 µg/mL (≈ 0.844 µM); in test [1] it was 1.56 µg/mL (≈ 1.69 µM); in test [3], 0.78 µg/mL (≈ 0.844 µM). The Ratio in test [5] was 1.

In the case of `OC(Cn1cncn1)(Cn1cncn1)c1ccc(F)cc1F` [FLUCONAZOLE], the MIC in test [4] is 6.25 µg/mL (≈ 20.4 µM); in test [6], 6.25 µg/mL (≈ 20.4 µM); in test [1], 0.39 µg/mL (≈ 1.27 µM). Also, the Ratio in test [5] stood at 1.
